Source: ChEMBL document CHEMBL1148154, “New secondary metabolites from the marine endophytic fungus Apiospora montagnei” (J Nat Prod, 2004)
In brackets after ≈: the same amount, converted by molar mass. Activity calls are given as the source filed them.

Columns and labels:
HM02 = assay: Cytotoxicity against human HM02 cells at 10 ug/ml; assay type: functional, cell-based
Procedure, shortened: (§1)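 Human tumour lines were HM02 (gastric adenocarcinoma), HepG2 (hepatocellular carcinoma) and MCF7 (breast adenocarcinoma), run following NCI standards. Read-outs were total growth inhibition (TGI) and LC50, defined as a 50% reduction of the initial cell number, in µg/mL. Single-level testing was done at 10 µg/mL.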

HepG2 [1] = assay: Cytotoxicity against human HepG2 cells at 10 ug/ml; assay type: functional, cell-based; procedure, shortened: as §1
MCF7 [2] = assay: Cytotoxicity against human MCF7 cells at 10 ug/ml; assay type: functional, cell-based; procedure, shortened: as §1
Priestia megaterium = assay: Antibacterial activity against Bacillus megaterium at 50 ug/disk by agar diffusion assay; assay type: functional, organism-based
Escherichia coli = assay: Antibacterial activity against Escherichia coli at 50 ug/disk by agar diffusion assay; assay type: functional, organism-based
Microbotryum violaceum = assay: Antifungal activity against Microbotryum violaceum at 50 ug/disk by agar diffusion assay; assay type: functional, organism-based
[3] = test system: Aspergillus pseudoglaucus; assay: Antifungal activity against Eurotium repens at 50 ug/disk by agar diffusion assay; assay type: functional, organism-based
Mycotypha microspora = assay: Antifungal activity against Mycotypha microspora at 50 ug/disk by agar diffusion assay; assay type: functional, organism-based
[Chlorella] fusca = Antialgal activity against 'Chlorella' fusca at 50 ug/disk by agar diffusion assay; assay type: functional, organism-based; conditions: Scenedesmus fuscus
[4] = Cytotoxicity against human HM02 cells; assay type: functional; procedure, shortened: as §1
HepG2 [5] = assay: Cytotoxicity against human HepG2 cells; assay type: functional; procedure, shortened: as §1
MCF7 [6] = assay: Cytotoxicity against human MCF7 cells; assay type: functional; procedure, shortened: as §1
P388 = assay: Cytotoxicity against mouse P388 cells; assay type: functional; conditions: read-out: ED50 (the source's name)
Artemia = assay: Toxicity in brine shrimp; assay type: organism-based; conditions: in vivo
[7] = read-out: LC50 (the source's name)

Structure (SMILES)	Activity (HM02)	Activity (HepG2 [1])	Activity (MCF7 [2])	Activity (Priestia megaterium)	Activity (Escherichia coli)	Activity (Microbotryum violaceum)	Activity [3]	Activity (Mycotypha microspora)	Activity ([Chlorella] fusca)	GI50 [4] [µg/mL]	TGI [4] [µg/mL]	CC50 [4, 7] [µg/mL]	GI50 (HepG2 [5]) [µg/mL]	TGI (HepG2 [5]) [µg/mL]	CC50 (HepG2 [5]; [7]) [µg/mL]	GI50 (MCF7 [6]) [µg/mL]	TGI (MCF7 [6]) [µg/mL]	CC50 (MCF7 [6]; [7]) [µg/mL]	EC50 (P388) [µg/mL]	Activity (Artemia)
C=C[C@@]1(C)C=C2C(=O)C(O)=C3[C@](C)(C(=O)O)CC[C@@H]4C[C@]34[C@]2(O)C(=O)C1	inactive	inactive	inactive	inactive	inactive	inactive	inactive	inactive	inactive	–	–	–	–	–	–	–	–	–	–	–
C=C(C(=O)O)C(CCCCCC)C(=O)O (centres undefined)	–	–	–	inactive	inactive	inactive	inactive	inactive	inactive	–	–	–	–	–	–	–	–	–	–	–
C[C@@H]1C=C[C@@H]2C[C@H](CO)CC[C@H]2[C@@H]1C(=O)O	–	–	–	inactive	inactive	inactive	inactive	inactive	inactive	–	–	–	–	–	–	–	–	–	–	–
C=C(C(=O)O)C(CCCCC(C)O)C(=O)OC (centres undefined)	–	–	–	inactive	inactive	inactive	inactive	inactive	inactive	–	–	–	–	–	–	–	–	–	–	–
O=C1C(CO)=C[C@H](O)[C@H]2O[C@@H]12	–	–	–	inactive	inactive	inactive	inactive	inactive	inactive	0.7 (≈ 4.48 µM)	1 (≈ 6.4 µM)	> 10	0.75 (≈ 4.8 µM)	4.6 (≈ 29.5 µM)	> 10	0.8 (≈ 5.12 µM)	1.5 (≈ 9.61 µM)	3.6 (≈ 23.1 µM)	0.2 (≈ 1.28 µM)	Toxic
